Data reported in ChEMBL document CHEMBL3596120, “Discovery of natural alkaloid bouchardatine as a novel inhibitor of adipogenesis/lipogenesis in 3T3-L1 adipocytes” (Bioorg Med Chem, 2015).
The source made the active and inactive calls.

Columns and labels:
[1] = Reduction in AMPKbeta protein expression in mouse 3T3L1 cells at 1 to 50 uM after 9 days by Western blot method; assay type: functional, cell-based; conditions: 3T3-L1
In short: (§1)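 Mouse 3T3-L1 cells taken through the differentiation protocol, with compound or DMSO vehicle given from day 0 and renewed at day 3. Cells lysed on ice for 0.5 h in RIPA with PMSF, Na3VO4, NaF and protease inhibitors, then centrifuged at 12,000g. Lysates run on 12% SDS-PAGE and transferred to PVDF. Blots probed overnight at 4 °C and detected with HRP secondary. Bands quantified by optical density against GAPDH. Three independent experiments.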

[2] = Reduction in PPARgamma protein expression in mouse 3T3L1 cells at 25 uM after 3 days by Western blot method; assay type: functional, cell-based; conditions: 3T3-L1
In short: (§2)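 3T3-L1 preadipocytes grown in DMEM with 10% FBS at 37 °C under 5% CO2. Differentiation starts 2 days post-confluence (day 0) with IBMX, 100 ng/mL dexamethasone and insulin for 3 d, then insulin in 10% FBS/DMEM for 3 d, then basic medium for 3 d. Compound is added on day 0 and renewed at day 3. Vehicle control receives the same volume of DMSO.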

3T3-L1 [3] = test: Inhibition of adipogenesis in mouse 3T3L1 cells assessed as reduction in triglyceride content at 25 uM treated on day 3 to 6 by oil Red-O staining based microscopy; assay type: functional, cell-based
In short: (§3)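 After 3T3-L1 differentiation (IBMX/dexamethasone/insulin induction, insulin, then basal medium), cells were PBS-washed and fixed in 4% formalin for 60 min. Stained with filtered Oil Red O for 30 min at room temperature and imaged at 40× objective. Dye eluted with isopropanol and read at 510 nm. Three independent experiments.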

3T3-L1 [4] = test: Inhibition of adipogenesis in mouse 3T3L1 cells assessed as reduction in triglyceride content at 25 uM treated on day 6 to 9 by colorimetric assay; assay type: functional; conditions: 3T3-L1, 144 h
[5] = Reduction in C/EBPalpha mRNA expression in mouse 3T3L1 cells at 1 to 50 uM after 72 hrs by RT-PCR method; assay type: functional, cell-based; conditions: 3T3-L1
[6] = Reduction in PPARgamma mRNA expression in mouse 3T3L1 cells at 1 to 50 uM after 72 hrs by RT-PCR method; assay type: functional, cell-based; conditions: 3T3-L1; in short: as §2
3T3-L1 [7] = test: Increase in AMPKalpha Thr172 phosphorylation in mouse 3T3L1 cells at 25 uM by Western blot method; assay type: cell-based; conditions: TDE = time-dependent effect
3T3-L1 [8] = test: Inhibition of adipogenesis in mouse 3T3L1 cells assessed as reduction in triglyceride content at 25 uM treated on day 0 to 3 by oil Red-O staining based microscopy; assay type: functional, cell-based; in short: as §3
[9] = Reduction in C/EBPalpha protein expression in mouse 3T3L1 cells at 1 to 50 uM by Western blot method; assay type: functional, cell-based; conditions: 3T3-L1; in short: as §1
[10] = Reduction in C/EBPbeta mRNA expression in mouse 3T3L1 cells at 25 uM by RT-PCR method; assay type: functional, cell-based; conditions: 3T3-L1, TDE = time-dependent effect; in short: as §2
3T3-L1 [11] = test: Induction of cell cycle arrest in mouse 3T3L1 cells assessed as accumulation at G0/G1 phase at 1 to 50 uM after 24 hrs by flow cytometry; assay type: functional, cell-based
3T3-L1 [12] = test: Increase in AMPKalpha Thr172 phosphorylation in mouse 3T3L1 cells at 25 uM after 9 days by Western blot method; assay type: cell-based; in short: as §1
3T3-L1 [13] = test: Inhibition of adipogenesis in mouse 3T3L1 cells assessed as reduction in triglyceride content at 25 uM treated on day 3 to 6 by colorimetric assay; assay type: functional; conditions: 3T3-L1, 72 h
3T3-L1 [14] = test: Inhibition of adipogenesis in mouse 3T3L1 cells assessed as reduction in triglyceride content at 25 uM treated on day 0 to 9 by oil Red-O staining based microscopy; assay type: functional, cell-based; in short: as §3
3T3-L1 [15] = test: Induction of cell cycle arrest in mouse 3T3L1 cells assessed as accumulation at S phase at 25 uM after 24 hrs by flow cytometry (reference value: 18%); assay type: functional
3T3-L1 [16] = test: Increase in AMPKalpha Thr172 phosphorylation in mouse 3T3L1 cells at 1 to 50 uM after 9 days by Western blot method; assay type: cell-based; in short: as §1
[17] = Reduction in C/EBPalpha mRNA expression in mouse 3T3L1 cells at 25 uM by RT-PCR method; assay type: functional, cell-based; conditions: 3T3-L1, TDE = time-dependent effect
3T3-L1 [18] = test: Inhibition of adipogenesis in mouse 3T3L1 cells assessed as reduction in triglyceride content at 25 uM treated on day 6 to 9 by oil Red-O staining based microscopy; assay type: functional, cell-based; in short: as §3
[19] = Reduction in FAS protein expression in mouse 3T3L1 cells at 25 uM after 9 days by Western blot method; conditions: 3T3-L1
[20] = Reduction in C/EBPdelta mRNA expression in mouse 3T3L1 cells at 25 uM by RT-PCR method; assay type: functional, cell-based; conditions: 3T3-L1, TDE = time-dependent effect; in short: as §2
HepG2 [21] = test: Inhibition of oleic acid-induced adipogenesis in human HepG2 cells assessed as reduction in triglyceride content by colorimetric assay; assay type: functional, cell-based
In short: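 HepG2 cells loaded with 0.5 mM oleic acid sodium, with or without compound. Lysed in 0.2% Triton X-100 in water and sonicated. TG measured colorimetrically and normalised to cellular protein. Blank: no oleate. Three independent experiments.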

[22] = Reduction in AMPKalpha protein expression in mouse 3T3L1 cells at 1 to 50 uM after 9 days by Western blot method; assay type: functional, cell-based; conditions: 3T3-L1; in short: as §1
[23] = Reduction in SREBP-1c protein expression in mouse 3T3L1 cells at 1 to 50 uM by Western blot method; assay type: functional, cell-based; conditions: 3T3-L1; in short: as §2
[24] = Reduction in ACC protein expression in mouse 3T3L1 cells at 1 to 50 uM after 9 days by Western blot method; assay type: functional, cell-based; conditions: 3T3-L1; in short: as §1
[25] = Reduction in C/EBPbeta mRNA expression in mouse 3T3L1 cells after 72 hrs by RT-PCR method; assay type: functional, cell-based; conditions: 3T3-L1; in short: as §2
3T3-L1 [26] = test: Inhibition of adipogenesis in mouse 3T3L1 cells assessed as reduction in lipid droplets at 1 to 50 uM by oil Red-O staining based microscopy; assay type: functional, cell-based; in short: as §3
[27] = Reduction in SREBP-1c protein expression in mouse 3T3L1 cells at 25 uM after 3 days by Western blot method; assay type: functional, cell-based; conditions: 3T3-L1; in short: as §2
3T3-L1 [28] = test: Reduction in AMPKalpha2 mRNA expression in mouse 3T3L1 cells at 25 uM after 24 hrs by RT-PCR method; assay type: functional, cell-based
3T3-L1 [29] = test: Increase in AMPKbeta Ser108 phosphorylation in mouse 3T3L1 cells at 1 to 50 uM after 9 days by Western blot method; assay type: cell-based; in short: as §1
3T3-L1 [30] = test: Activation of AMPK in mouse 3T3L1 cells assessed as increase in ACC Ser79 phosphorylation at 1 to 50 uM after 9 days by Western blot method; assay type: cell-based; in short: as §1
3T3-L1 [31] = test: Inhibition of adipogenesis in mouse 3T3L1 cells assessed as reduction in triglyceride content at 25 uM by colorimetric assay; assay type: functional, cell-based
3T3-L1 [32] = test: Inhibition of adipogenesis in mouse 3T3L1 cells assessed as reduction in cell size at 1 to 50 uM by oil Red-O staining based microscopy; assay type: functional; in short: as §3
[33] = Reduction in C/PPARgamma mRNA expression in mouse 3T3L1 cells at 25 uM by RT-PCR method; assay type: functional, cell-based; conditions: 3T3-L1, TDE = time-dependent effect; in short: as §2
3T3-L1 [34] = test: Inhibition of adipogenesis in mouse 3T3L1 cells assessed as reduction in triglyceride content at 25 uM treated on day 0 to 6 by oil Red-O staining based microscopy; assay type: functional, cell-based; in short: as §3
[35] = Reduction in SREBP-1c mRNA expression in mouse 3T3L1 cells at 1 to 50 uM after 72 hrs by RT-PCR method; assay type: functional, cell-based; conditions: 3T3-L1; in short: as §2
3T3-L1 [36] = test: Inhibition of adipogenesis in mouse 3T3L1 cells assessed as reduction in triglyceride content at 25 uM treated on day 0 to 3 by colorimetric assay; assay type: functional; conditions: 3T3-L1, 0 h
3T3-L1 [37] = test: Inhibition of adipogenesis in mouse 3T3L1 cells assessed as reduction in triglyceride content at 1 to 50 uM by colorimetric assay; assay type: functional, cell-based
[38] = Cytotoxicity against mouse 3T3L1 cells at 1 to 50 uM incubated for 1 to 9 days by LDH assay; assay type: cell-based; conditions: 3t3-l1, 50 µM
In short: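 3T3-L1 adipocytes seeded at 7 × 10^3 cells/well, then treated 24 h later with DMSO vehicle as control. LDH in media and in cell lysates measured with a commercial kit. Cytotoxicity = LDH released into medium / maximal LDH release × 100. Maximum: […]. Blank: medium without cells.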

3T3-L1 [39] = test: Reduction in AMPKalpha1 mRNA expression in mouse 3T3L1 cells at 25 uM after 24 hrs by RT-PCR method; assay type: functional, cell-based
[40] = Cytotoxicity against mouse 3T3L1 cells assessed effect on cell morphology at 1 to 50 uM incubated for 1 to 9 days by microscopy; assay type: cell-based; conditions: 3t3-l1, 50 µM
3T3-L1 [41] = test: Induction of cell cycle arrest in mouse 3T3L1 cells assessed as accumulation at G2/M phase at 1 to 50 uM by flow cytometry; assay type: functional, cell-based
3T3-L1 [42] = test: Inhibition of adipogenesis in mouse 3T3L1 cells assessed as reduction in cell finger ring diameter size at 1 to 50 uM by oil Red-O staining based microscopy; assay type: functional; in short: as §3
[43] = Reduction in FAS protein expression in mouse 3T3L1 cells at 1 to 50 uM after 9 days by Western blot method; assay type: functional, cell-based; conditions: 3T3-L1; in short: as §2
3T3-L1 [44] = test: Induction of cell cycle arrest in mouse 3T3L1 cells assessed as accumulation at G2/M phase at 25 uM after 24 hrs by flow cytometry (reference value: 29%); assay type: functional
[45] = Reduction in PPARgamma protein expression in mouse 3T3L1 cells at 1 to 50 uM by Western blot method; assay type: functional, cell-based; conditions: 3T3-L1; in short: as §2
3T3-L1 [46] = test: Induction of cell cycle arrest in mouse 3T3L1 cells assessed as accumulation at G0/G1 phase at 25 uM after 24 hrs by flow cytometry (reference value: 42%); assay type: functional
3T3-L1 [47] = test: Activation of AMPK in mouse 3T3L1 cells assessed as increase in ACC Ser79 phosphorylation at 25 uM after 9 days by Western blot method; assay type: cell-based; in short: as §1
[48] = Reduction in C/EBPalpha protein expression in mouse 3T3L1 cells at 25 uM after 3 days by Western blot method; assay type: functional, cell-based; conditions: 3T3-L1; in short: as §2
3T3-L1 [49] = test: Inhibition of adipogenesis in mouse 3T3L1 cells assessed as reduction in lipid content at 25 uM by colorimetric assay; assay type: functional
[50] = Reduction in SCD1 protein expression in mouse 3T3L1 cells at 1 to 50 uM after 9 days by Western blot method; assay type: functional, cell-based; conditions: 3T3-L1; in short: as §2
3T3-L1 [51] = test: Inhibition of adipogenesis in mouse 3T3L1 cells assessed as reduction in triglyceride content at 25 uM treated on day 3 to 9 by oil Red-O staining based microscopy; assay type: functional, cell-based; in short: as §3
[52] = Reduction in SCD1 protein expression in mouse 3T3L1 cells at 25 uM after 9 days by Western blot method; conditions: 3T3-L1
HepG2 [53] = test: Cytotoxicity against human HepG2 cells at 1 to 100 uM by MTT assay; assay type: cell-based; conditions: hepg2, 100 µM
In short: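 HepG2 cells seeded at 7 × 10^3 cells/well. After 24 h, treated with 1, 10, 25, 50 or 100 µM; DMSO vehicle control. After the set time, MTT at 0.5 mg/mL was added for 4 h at 37 °C. Formazan dissolved in DMSO and read at 490 nm. Run in triplicate.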

O=Cc1c(-c2nc3ccccc3c(=O)[nH]2)[nH]c2ccccc12
< 10%: inhibition at 25 µM (3T3-L1 [4])
5%: Activity (3T3-L1 [15])
active: Activity [1] | Activity [2] | inhibition (3T3-L1 [3]) | Activity [5] | Activity [6] | Activity (3T3-L1 [7]) tde | inhibition (3T3-L1 [8]) | Activity [9] | Activity [10] tde | Activity (3T3-L1 [11]) Dose-dependent effect | Activity (3T3-L1 [12]) | inhibition (3T3-L1 [14]) | Activity (3T3-L1 [16]) Dose-dependent effect | Activity [17] tde | inhibition (3T3-L1 [18]) | Activity [19] | Activity [20] tde | inhibition (HepG2 [21]) Dose-dependent effect | Activity [22] | Activity [23] | Activity [24] | Activity [25] Dose-dependent effect | inhibition (3T3-L1 [26]) | Activity [27] | Activity (3T3-L1 [28]) | Activity (3T3-L1 [29]) Dose-dependent effect | Activity (3T3-L1 [30]) | Activity (3T3-L1 [31]) | inhibition (3T3-L1 [32]) | Activity [33] tde | inhibition (3T3-L1 [34]) | Activity [35] | inhibition (3T3-L1 [37]) Dose-dependent effect | Activity (3T3-L1 [39]) | Activity (3T3-L1 [41]) | inhibition (3T3-L1 [42]) | Activity [43] | Activity [45] | Activity (3T3-L1 [47]) | Activity [48] | Activity [50] | inhibition (3T3-L1 [51]) | Activity [52]
50%: inhibition at 25 µM (3T3-L1 [36]) | inhibition at 25 µM (3T3-L1 [49])
Non-toxic: Activity [38] | Activity [40] | Activity (HepG2 [53])
57%: Activity (3T3-L1 [44])
30%: inhibition at 25 µM (3T3-L1 [13])
40%: Activity (3T3-L1 [46])
